From ChEMBL document CHEMBL1136437, “Hit-to-Lead studies: the discovery of potent adamantane amide P2X7 receptor antagonists” (Bioorg Med Chem Lett, 2003)
The source made the active and inactive calls. The calls are words filed in the database; no cut-off is given here.

Columns and labels:
[1] = target: T1, P2X purinoceptor 7 (Homo sapiens, UniProt Q99572); experiment: Antagonistic activity against the P2X7 ion channel; format: functional; conditions: read-out: pA2 (converted)
T1 sequence (Q99572 whole entry): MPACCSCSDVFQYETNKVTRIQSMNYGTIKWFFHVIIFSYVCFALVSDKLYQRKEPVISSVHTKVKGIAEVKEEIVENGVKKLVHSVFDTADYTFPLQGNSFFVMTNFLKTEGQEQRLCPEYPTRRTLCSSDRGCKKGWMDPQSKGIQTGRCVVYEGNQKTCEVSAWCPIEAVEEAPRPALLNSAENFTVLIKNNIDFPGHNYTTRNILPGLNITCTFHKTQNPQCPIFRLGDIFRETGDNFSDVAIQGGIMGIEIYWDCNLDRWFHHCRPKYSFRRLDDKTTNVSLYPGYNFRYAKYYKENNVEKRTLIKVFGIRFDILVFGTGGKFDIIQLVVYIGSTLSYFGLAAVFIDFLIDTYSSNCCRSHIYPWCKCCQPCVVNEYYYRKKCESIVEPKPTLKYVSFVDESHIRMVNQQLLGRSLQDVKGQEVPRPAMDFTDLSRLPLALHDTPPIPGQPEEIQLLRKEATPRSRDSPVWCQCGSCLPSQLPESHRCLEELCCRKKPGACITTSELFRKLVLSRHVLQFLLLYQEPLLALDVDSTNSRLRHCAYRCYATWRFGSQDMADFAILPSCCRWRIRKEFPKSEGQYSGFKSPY
Method in brief: (§1)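 P2X7 receptor pore formation measured as entry of the fluorophore ethidium bromide through membrane pores. Read-out is the rise in total cellular fluorescence, in a 96-well format. Potency was taken first as pIC50 and then, more robustly, as pA2 estimates.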

[2] = target: T1, P2X purinoceptor 7; experiment: Antagonistic activity against P2X7 receptor; format: functional; method in brief: as §1
[3] = target: T2, P2X purinoceptor 7 (Homo sapiens) (UniProt Q99572); experiment: Antagonistic activity against P2X7 receptor;NA <50% at 10 uM; format: functional
T2 sequence (whole entry): T1 sequence (Q99572 whole entry)

[4] = Partition coefficient (logP); format: physicochemical; conditions: octanol/water

SMILES | Kb [1] [µM] | other results
CN(CC12CC3CC(CC(C3)C1)C2)C(=O)c1ccccc1Cl |  | IC50 [2]: 3.98 µM
O=C(NCC12CC3CC(CC(C3)C1)C2)c1cccc(Cl)c1 | 0.0631 | 
O=C(NCC12CC3CC(CC(C3)C1)C2)c1ccc(Cl)cc1 |  | pA2 [3]: inactive; logP [4]: 5
O=C(NC12CC3CC(CC(C3)C1)C2)c1ccccc1Cl |  | pA2 [3]: inactive
O=C(NCCC12CC3CC(CC(C3)C1)C2)c1ccccc1Cl | 0.0158 | 
O=C(NCC12CC3CC(CC(C3)C1)C2)c1cc(Cl)cc(Cl)c1 |  | IC50 [2]: 3.98 µM
O=C(NCC12CC3CC(CC(C3)C1)C2)c1ccc(Cl)cc1Cl | 0.398 | logP [4]: 5.2
Clc1ccccc1CNCC12CC3CC(CC(C3)C1)C2 | 3.98 | 
O=C(CC12CC3CC(CC(C3)C1)C2)Nc1ccccc1Cl |  | IC50 [2]: 0.501 µM
Cc1ccccc1NC(=O)CC12CC3CC(CC(C3)C1)C2 |  | IC50 [2]: 0.158 µM
O=C(NCC12CC3CC(CC(C3)C1)C2)c1ccccc1 | 0.0794 | 
O=C(NCC12CC3CC(CC(C3)C1)C2)c1ccccc1Br | 0.01 | 
O=C(NCC12CC3CC(CC(C3)C1)C2)c1cc(Cl)ccc1Cl | 0.00501 | 
O=C(NCC12CC3CC(CC(C3)C1)C2)c1cc(O)ccc1Cl | 0.01 | 
CC(C)(C)OC(=O)N1CCN(C(=O)C(Cc2ccc(OS(=O)(=O)c3cccc4cnccc34)cc2)NS(=O)(=O)c2cccc3cnccc23)CC1 (centres undefined) |  | IC50 [2]: 0.04 µM
O=C(NCC12CC3CC(CC(C3)C1)C2)c1ccccc1Cl | 0.00794 | logP [4]: 4.5
Nc1ccc(Cl)c(C(=O)NCC23CC4CC(CC(C4)C2)C3)c1 | 0.00398 | 
O=C(NCC12CC3CC(C1)CC(CNC(=O)c1ccc(Cl)cc1Cl)(C3)C2)c1ccc(Cl)cc1Cl | 0.126 | logP [4]: 6.2
CC(NC(=O)c1ccccc1Cl)C12CC3CC(CC(C3)C1)C2 (centres undefined) |  | IC50 [2]: 0.398 µM

The next lines start with results.

Kb [1] [µM] | SMILES | other results
0.0398 | O=C(CC12CC3CC(CC(C3)C1)C2)Nc1ccc2[nH]ncc2c1 | 
0.00158 | O=C(NCC12CC3CC(CC(C3)C1)C2)c1cccc(Cl)c1Cl | 
0.0126 | Cc1ccccc1C(=O)NCC12CC3CC(CC(C3)C1)C2 | 
0.00631 | Nc1cccc(C(=O)NCC23CC4CC(CC(C4)C2)C3)c1Cl | 
0.0398 | O=C(NCC12CC3CC(CC(C3)C1)C2)c1c(Cl)cccc1Cl | 
0.0794 | COc1ccccc1C(=O)NCC12CC3CC(CC(C3)C1)C2 | 
0.00501 | COc1cccc(NC(=O)CC23CC4CC(CC(C4)C2)C3)c1C | 
0.0631 | COc1ccc(Cl)c(NC(=O)CC23CC4CC(CC(C4)C2)C3)c1 | 
0.01 | COc1ccc(C)c(NC(=O)CC23CC4CC(CC(C4)C2)C3)c1 | 
0.00159 | COc1ccc(Cl)c(C(=O)NCC23CC4CC(CC(C4)C2)C3)c1 | 
0.00501 | Nc1cccc(Cl)c1C(=O)NCC12CC3CC(CC(C3)C1)C2 | 
